Test results taken from BindingDB's records for doi:10.1021/acs.jmedchem.9b01313 (Anhui Medical University, 2019).

Target: Hypoxia-inducible factor 1-alpha (Homo sapiens, UniProt Q16665)
Experiment: Inhibition of HIF1alpha transcriptional activity in hypoxia-induced human HCCLM3 cells co-transfected with luciferase reporter plasmid containing five copies of HREs and pRL-SV40 plasmid encoding Renilla luciferase incubated with compound under normoxia for 1 hr followed by hypoxia induction and measured after 24 hrs by HRE-dependent dual luciferase reporter gene assay
Method in brief: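 LM3 cells co-transfected with firefly luciferase reporter carrying five HRE copies plus pRL-SV40 Renilla plasmid; after transfection treated and kept under hypoxia; firefly luminescence normalized to Renilla. Single-point inhibition rate at 10 μM; IC50 for selected compounds.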

Hypoxia-inducible factor 1-alpha, sequence (Q16665 whole entry): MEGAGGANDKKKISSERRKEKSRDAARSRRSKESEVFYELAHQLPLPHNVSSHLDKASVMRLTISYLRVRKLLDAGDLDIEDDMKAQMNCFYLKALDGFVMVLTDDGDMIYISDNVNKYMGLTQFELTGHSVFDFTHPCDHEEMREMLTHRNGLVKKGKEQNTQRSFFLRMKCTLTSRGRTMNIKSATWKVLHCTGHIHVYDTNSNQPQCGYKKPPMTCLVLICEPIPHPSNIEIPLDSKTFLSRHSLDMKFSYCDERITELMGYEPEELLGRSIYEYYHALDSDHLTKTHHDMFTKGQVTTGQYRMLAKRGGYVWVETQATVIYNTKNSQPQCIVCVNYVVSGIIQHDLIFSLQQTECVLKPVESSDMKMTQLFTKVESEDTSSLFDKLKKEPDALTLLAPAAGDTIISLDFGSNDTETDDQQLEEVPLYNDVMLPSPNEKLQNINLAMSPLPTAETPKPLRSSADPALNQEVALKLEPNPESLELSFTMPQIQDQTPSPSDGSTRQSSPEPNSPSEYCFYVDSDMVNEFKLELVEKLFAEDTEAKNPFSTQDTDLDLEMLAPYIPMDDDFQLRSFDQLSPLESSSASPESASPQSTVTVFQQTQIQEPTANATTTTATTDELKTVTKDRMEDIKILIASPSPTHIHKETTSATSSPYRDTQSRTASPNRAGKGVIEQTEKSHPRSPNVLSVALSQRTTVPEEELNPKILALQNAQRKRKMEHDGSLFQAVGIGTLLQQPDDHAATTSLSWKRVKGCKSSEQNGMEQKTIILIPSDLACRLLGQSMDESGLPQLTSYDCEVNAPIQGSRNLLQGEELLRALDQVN

Structure (SMILES) | IC50
Nc1ccc(CCNC(=O)c2ccc(-c3ccccc3)cn2)cc1 | 11.6 µM
O=C(NCCc1cccc(Cl)c1)c1ccc(-c2ccccc2)cn1 | 9.84 µM
O=C(NCCc1ccccc1F)c1ccc(-c2ccsc2)cn1 | 1.41 µM
O=C(NCCc1ccncc1)c1nnc(-c2ccccc2)o1 | 7.32 µM
COC(=O)c1ccc(O)c(NC(=O)COc2ccc(C34CC5CC(CC(C5)C3)C4)cc2)c1 | 3.08 µM
O=C(NCCc1ccccc1F)c1ccc(-c2ccccc2)cn1 | 0.93 µM
O=C(NCCc1ccccc1Cl)c1ccc(-c2ccccc2)cc1 | 2.87 µM
O=C(NCCc1ccccc1F)c1ccc(-c2ccoc2)cn1 | 4.24 µM
O=C(NCCc1ccccc1Cl)c1ccc(-c2ccccc2)cn1 | 9.84 µM
O=C(NCCc1ccncc1)c1nccc(-c2ccccc2)n1 | 10 µM
N#Cc1ccccc1-c1ccc(C(=O)NCCc2ccccc2F)nc1 | 8.53 µM
COc1ccccc1-c1ccc(C(=O)NCCc2ccccc2F)nc1 | 0.32 µM
O=C(NCCc1ccccc1F)c1ccc(-c2ccccc2F)cn1 | 2.16 µM
O=C(NCCc1ccncc1)c1ccc(-c2ccccc2)cn1 | 13.8 µM
O=C(NCCc1ccccc1)c1ccc(-c2ccccc2)cn1 | 4.56 µM
O=C(NCCc1ccccc1F)c1ccc(-c2cccs2)cn1 | 2.48 µM
Cc1nc(C(=O)NCCc2ccccc2)cs1 | 55.7 µM
